In one data set the target is hERG (KCNH2) (Homo sapiens, UniProt Q12809). Nature of the data set: Inhibition of human ERG expressed in HMZ/CHO.8B4 cells at 10 uM by patch clamp assay. Format: cell-based. Conditions: HMZ/CHO.8B4 cells expressing human ERG. On the technique in general: Patch clamp records ionic current or voltage across a cell membrane.
A short description of data set [1]: Bioavailability in Sprague-Dawley rat. In kind it is ADME, organism-based. Conditions: in vivo.
Data set [2] is described as follows: Total clearance in Sprague-Dawley rat plasma at 1 mg/kg, iv. More on the design: dose 1 mg/kg, route intravenous. Format: ADME, organism-based. A digest of the protocol:
(§1)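 Male Sprague-Dawley rats, 8 weeks old, given intravenous dose.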

Data set [3] is described as follows: Volume of distribution at steady state in Sprague-Dawley rat at 1 mg/kg, iv. More on the design: dose 1 mg/kg, route intravenous. Format: ADME, organism-based. As to conditions: in vivo, read-out: Vdss. A digest of the protocol: as §1
Data set [4] is described as follows: Cmax in Sprague-Dawley rat plasma at 3 mg/kg, po. Format: ADME, organism-based. Details: dose 3 mg/kg, route oral. A digest of the protocol:
(§2)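 Male Sprague-Dawley rats, 8 weeks old, given oral dose.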

A short description of data set [5]: Tmax in Sprague-Dawley rat at 3 mg/kg, po. More on the design: dose 3 mg/kg, route oral. Conditions: in vivo. In kind it is ADME, organism-based. A digest of the protocol: as §2
Data set [6] is described as follows: AUC (0 to 24 hrs) in Sprague-Dawley rat at 3 mg/kg, po. In kind it is ADME, organism-based. More on the design: time < 24 hr, dose 3 mg/kg, route oral. As to conditions: plasma. A digest of the protocol:
as §2

A further data set concerns Rattus norvegicus. As to the kind of experiment: Antiobesity activity in po dosed diet induced obese F344 rat model assessed as inhibition of food intake administered qd for 2 days. Format: functional, organism-based. A digest of the protocol:
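Male F344/Jcl rats, 32 weeks old, on high-fat diet from 5 weeks of age, housed singly on a 7:00–19:00 light cycle, habituated to oral water dosing, grouped by food intake and body weight (n = 6). Dosed orally at 1, 3, 5 or 10 mg/kg in 0.5% methylcellulose (2 mL/kg) at 5:00 p.m. on days 0 and 1. Cumulative intake on days 1 and 2 expressed as ratio to vehicle group; Williams test.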

Data set [7] has as its target T1, Melanin-concentrating hormone receptor 1 (Homo sapiens, UniProt Q99705). As to the kind of experiment: Displacement of [125I]MCH from human MCHR1 expressed in CHO cells after 60 mins by liquid scintillation counting. Format: cell-based. A digest of the protocol:
(§3)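 Membrane homogenates from CHO cells stably expressing human or rat MCHR1 in 25 mM Tris-HCl pH 7.5 with EDTA, BSA and protease inhibitors. Membrane protein 2 μg/mL (human) or 4 μg/mL (rat). Nonspecific binding defined with 0.3 μM MCH(1–19). Filter radioactivity counted. IC50 from one experiment in duplicate.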

The target of data set [8] is Melanin-concentrating hormone receptor 1 (Rattus norvegicus, UniProt P97639). Nature of the data set: Displacement of [125I]MCH from rat MCHR1 expressed in CHO cells after 60 mins by liquid scintillation counting. In kind it is cell-based. A digest of the protocol: as §3
For orientation: Displacement assays read how much labelled ligand stays bound in the presence of the test substance.

For data set [9], the target named is T1, Melanin-concentrating hormone receptor 1. As to the kind of experiment: Antagonist activity at human MCHR1 expressed in CHO cells assessed as inhibition of MCH-stimulated arachidonic acid release after 45 mins by liquid scintillation counting. Format: functional, cell-based.
Data set [10] deals with Voltage-gated inwardly rectifying potassium channel KCNH2 (Homo sapiens, UniProt Q12809). Nature of the data set: Inhibition of human ERG expressed in HMZ/CHO.8B4 cells assessed as inhibition of Rb+ efflux at 30 uM after 30 mins by flame atomic absorption spectrometer analysis relative to astemizole. Conditions: 0.5 h. Format: cell-based. A digest of the protocol: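 HMZ/CHO.8B4 cells stably expressing hERG, 4 × 10⁴ cells/well, 24 h on collagen, Rb-loaded 3 h at 37 °C (5.4 mM RbCl, pH 7.4). Compound added for 30 min (n = 7), then 5 min stimulation with 50 mM KCl. Supernatant and lysate Rb⁺ read by flame atomic absorption. Fractional efflux normalized to background and maximum; astemizole as 0, vehicle as 1.0.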

Data set [11] in a line: Lipophilicity, log D of the compound at pH 7.4. Format: physicochemical. As to conditions: buffer.

Voltage-gated inwardly rectifying potassium channel KCNH2, sequence (Q12809 whole entry): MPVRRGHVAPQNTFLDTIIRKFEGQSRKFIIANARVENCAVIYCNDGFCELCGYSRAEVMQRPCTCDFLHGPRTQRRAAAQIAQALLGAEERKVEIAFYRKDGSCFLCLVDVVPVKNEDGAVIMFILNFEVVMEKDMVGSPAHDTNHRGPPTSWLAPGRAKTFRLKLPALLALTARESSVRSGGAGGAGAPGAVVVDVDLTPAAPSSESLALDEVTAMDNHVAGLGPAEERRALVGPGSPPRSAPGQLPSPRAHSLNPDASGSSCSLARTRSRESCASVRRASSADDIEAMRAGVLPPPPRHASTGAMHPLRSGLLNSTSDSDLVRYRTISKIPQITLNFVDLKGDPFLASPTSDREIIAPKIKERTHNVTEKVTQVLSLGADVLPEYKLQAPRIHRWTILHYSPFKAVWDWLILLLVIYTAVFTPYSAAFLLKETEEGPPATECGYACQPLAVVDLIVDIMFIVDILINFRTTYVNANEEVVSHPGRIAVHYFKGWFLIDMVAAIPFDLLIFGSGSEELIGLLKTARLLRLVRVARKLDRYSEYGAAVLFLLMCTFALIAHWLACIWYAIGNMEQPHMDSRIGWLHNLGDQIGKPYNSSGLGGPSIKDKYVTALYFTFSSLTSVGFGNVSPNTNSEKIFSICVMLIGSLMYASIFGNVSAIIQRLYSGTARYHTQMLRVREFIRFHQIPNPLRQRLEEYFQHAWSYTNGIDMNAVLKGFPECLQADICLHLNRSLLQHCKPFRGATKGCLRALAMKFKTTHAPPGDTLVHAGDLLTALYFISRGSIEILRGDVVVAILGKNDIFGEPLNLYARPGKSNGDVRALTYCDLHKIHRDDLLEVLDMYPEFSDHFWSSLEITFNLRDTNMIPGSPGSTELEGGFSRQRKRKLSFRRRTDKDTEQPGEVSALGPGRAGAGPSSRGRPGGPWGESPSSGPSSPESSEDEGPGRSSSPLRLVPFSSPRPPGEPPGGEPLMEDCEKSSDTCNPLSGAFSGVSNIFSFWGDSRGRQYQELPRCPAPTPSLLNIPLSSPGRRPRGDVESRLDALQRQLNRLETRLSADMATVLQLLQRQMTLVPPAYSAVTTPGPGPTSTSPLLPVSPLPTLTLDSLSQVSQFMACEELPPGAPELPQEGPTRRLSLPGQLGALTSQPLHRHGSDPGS
hERG (KCNH2), sequence (Q12809 whole entry): as above
Melanin-concentrating hormone receptor 1 (Rattus norvegicus, UniProt P97639), sequence (P97639 whole entry): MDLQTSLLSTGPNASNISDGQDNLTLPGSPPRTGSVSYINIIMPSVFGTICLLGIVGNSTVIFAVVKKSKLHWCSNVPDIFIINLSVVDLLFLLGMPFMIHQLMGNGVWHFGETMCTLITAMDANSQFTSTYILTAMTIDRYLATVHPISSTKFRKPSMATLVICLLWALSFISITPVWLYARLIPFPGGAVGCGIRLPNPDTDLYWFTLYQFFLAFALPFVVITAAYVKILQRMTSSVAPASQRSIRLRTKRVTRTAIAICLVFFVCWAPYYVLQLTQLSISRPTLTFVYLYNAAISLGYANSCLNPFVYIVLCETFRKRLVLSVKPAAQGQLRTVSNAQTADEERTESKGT
T1 sequence (Q99705 whole entry): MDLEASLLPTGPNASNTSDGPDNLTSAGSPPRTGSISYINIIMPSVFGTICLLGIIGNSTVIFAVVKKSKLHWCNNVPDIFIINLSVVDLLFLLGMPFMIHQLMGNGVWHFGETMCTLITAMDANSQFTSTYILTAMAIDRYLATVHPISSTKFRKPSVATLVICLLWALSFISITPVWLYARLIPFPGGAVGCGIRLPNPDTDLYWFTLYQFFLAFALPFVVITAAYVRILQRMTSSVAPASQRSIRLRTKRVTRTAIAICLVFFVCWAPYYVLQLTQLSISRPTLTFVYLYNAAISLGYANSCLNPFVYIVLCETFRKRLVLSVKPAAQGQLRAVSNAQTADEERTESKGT

With `CC(=O)NCCN[C@H](C)c1cnc2c(C)c(NC(=O)c3ccc(OCC4CC4)cc3)ccc2c1`, 10 µM produced 33.2% inhibition at hERG (KCNH2). Also, the bioavailability in data set [1] worked out at 43%. In addition, in data set [2], the clearance was 11.5 mL/min/kg. Further, in [3], the Vd was 1.21 L/kg. Also, the Cmax in [4] came to 274 ng/mL. The Tmax in data set [5] worked out at 4 h. For the same compound, the AUC(0-t) at 24 h in data set [6] was determined as 1940 ng·h/mL. The inhibition entry with Rattus norvegicus is “Dose-dependent effect”.
For the compound `Cc1c(NC(=O)c2ccc(OCC3CC3)cc2)ccc2cc(CN3CCCC3C)cnc12` (racemic), the results for the IC50 in data set [7] and in data set [8] were 2.5 nM and 6.7 nM, respectively.
`Cc1c(NC(=O)c2ccc(OCC3CC3)cc2)ccc2cc([C@@H](C)N3CCCC3)cnc12`: the IC50 in [7] was found to be 1.1 nM; in data set [8], 1.9 nM; in data set [9], 2.9 nM. Also, in [10], the Ratio stood at 1.11. The compound further returned a logD in [11] of 2.99. The same compound registered an inhibition at 10 µM on hERG (KCNH2) of 88.1%.
As to `Cc1c(NC(=O)c2ccc(OCC3CC3)cc2)ccc2cc(C(C)N3CC[C@H](O)C3)cnc12` (mixture of isomers), on hERG (KCNH2), the inhibition at 10 µM came out at 58.4%.
Turning to `Cc1c(NC(=O)c2ccc(OCC3CC3)cc2)ccc2cc(C(C)NCC(C)(C)O)cnc12` (racemic), the IC50 in data set [7] came out at 1.5 nM; in [8], 2.7 nM; in data set [9], 6.4 nM. Besides, the logD in data set [11] is 2.67. This compound came in with an inhibition at 10 µM at hERG (KCNH2) of 63.3%.
As for `CCCCCC(=O)c1ccc(C(=O)Nc2ccc3cc(CN4CCCC4)cnc3c2C)cc1`, the IC50 in data set [7] was 170 nM. Besides, the Ratio in data set [10] is on record as 0.48. The logD in [11] worked out at 3.5.
Regarding `Cc1c(NC(=O)c2ccc(OCC3CC3)cc2)ccc2cc(CN3CCCC3)cnc12`, the IC50 was 1.8 nM in [7], 1.6 nM in data set [8] and 4.3 nM in [9]. In addition, the Ratio in data set [10] is given as 0.9. The logD in data set [11] stood at 2.77.
Consider `Cc1c(NC(=O)c2ccc(OCC(C)C)cc2)ccc2cc(CN3CCCC3)cnc12`, for which the results for the 50% inhibitory concentration (IC50) in data set [7] and in [8] were 4.4 nM and 6.7 nM, respectively. Further, the Ratio in [10] was 0.7. Moreover, in [11], the pH-dependent lipophilicity (logD) is 3.35.
As for `Cc1c(NC(=O)c2ccc(-c3ccc(F)cc3)cc2)ccc2cc(CN3CCCC3)cnc12`, the IC50 in [8] worked out at 1 nM. Also, the Ratio in data set [10] stood at 0.17. In addition, the logD in data set [11] came to 2.77. The compound further gave an inhibition at 10 µM at hERG (KCNH2) of 93.8%.
Consider `CC(=O)NCCN[C@@H](C)c1cnc2c(C)c(NC(=O)c3ccc(OCC4CC4)cc3)ccc2c1`, for which, on hERG (KCNH2), the inhibition at 10 µM turned out to be 33.3%.
Same read-out and setting: as for `CC(=O)NCCNC(C)c1cnc2c(C)c(NC(=O)c3ccc(OCC4CC4)cc3)ccc2c1` (racemic), the figure is 29.3%.
The same measure, in the same setting: the result for `Cc1c(NC(=O)c2ccc(OCC3CC3)cc2)ccc2cc(C(C)NCCO)cnc12` (racemic) reads 84.8%.
In the case of `Cc1c(NC(=O)c2ccc(OCC3CC3)cc2)ccc2cc(C(C)N3CCCCCC3)cnc12` (racemic), the IC50 in data set [7] is 2 nM; in data set [8], 5.6 nM; in data set [9], 3.4 nM. The Ratio in data set [10] was found to be 0.73. The compound also yielded a logD in data set [11] of 3.91.
The matching figures for `Cc1c(NC(=O)c2ccc(OCC3CC3)cc2)ccc2cc([C@H](C)N3CCCC3)cnc12`: 3.4 nM, 8 nM, 4 nM, 0.85 and 2.99.
The matching figures for `Cc1c(NC(=O)c2ccc(OCC3CC3)cc2)ccc2cc(C(C)N3CCCC3)cnc12` (racemic): 1.7 nM, 4.2 nM, 6.4 nM, 1.02 and 3.

What is called inhibition is how much of the control response was suppressed. One may read the bioavailability as dose-corrected exposure relative to a reference, in per cent. High values mean much systemic uptake, low ones little systemic uptake. In general, clearance refers to the volume of plasma or blood freed of the substance per unit of time. Read a low clearance as inefficient removal. By Cmax is commonly meant the peak of the concentration-time curve. The Tmax is the time at which the peak concentration occurs. By AUC(0-t) is commonly meant the area under the concentration-time curve up to a stated or last time point. The term IC50 denotes the midpoint of a concentration-inhibition curve. Broadly, the logD is the decadic logarithm of the distribution of all forms, ionised or not, between an organic phase and buffer at a given pH. A high value points to a more lipophilic compound.

For the origin of these results see ChEMBL document CHEMBL2057191, “Synthesis, structure-activity relationship, and pharmacological studies of novel melanin-concentrating hormone receptor 1 antagonists 3-aminomethylquinolines: reducing human ether-a-go-go-related gene (hERG) associated liabilities” (J Med Chem, 2012).
